UBC13 polyUb = inhibitors of human UBC13 polyubiquitin chain formation. P61088. TR-FRET. inhibition, % at 20 µM. 0.47% of 330,000 active. AID 485273; in the data active means inhibition above about 45%, passing the limit was not always enough
SENP7 inh = SENP7 protease inhibition; recombinant SENP7, Z-RLRGG-aminoluciferin luminescence, 40 min; 1.5% of 330,000 active; AID 434973; inhibition, % at 5 µM;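 active means inhibition above about 50% at the single test dose, limit read from the data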
SENP6 block = blocks the human protease SENP6; Q9GZR1; 1.8% of 330,000 active; inhibition, % at 10 µM; Recombinant SENP6 catalytic domain, aminoluciferin luminescence; AID 2599;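 active means inhibition above about 50% at the single tested dose, limit read from the data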
Target sequence (Q9GZR1 628-1112 limits assumed): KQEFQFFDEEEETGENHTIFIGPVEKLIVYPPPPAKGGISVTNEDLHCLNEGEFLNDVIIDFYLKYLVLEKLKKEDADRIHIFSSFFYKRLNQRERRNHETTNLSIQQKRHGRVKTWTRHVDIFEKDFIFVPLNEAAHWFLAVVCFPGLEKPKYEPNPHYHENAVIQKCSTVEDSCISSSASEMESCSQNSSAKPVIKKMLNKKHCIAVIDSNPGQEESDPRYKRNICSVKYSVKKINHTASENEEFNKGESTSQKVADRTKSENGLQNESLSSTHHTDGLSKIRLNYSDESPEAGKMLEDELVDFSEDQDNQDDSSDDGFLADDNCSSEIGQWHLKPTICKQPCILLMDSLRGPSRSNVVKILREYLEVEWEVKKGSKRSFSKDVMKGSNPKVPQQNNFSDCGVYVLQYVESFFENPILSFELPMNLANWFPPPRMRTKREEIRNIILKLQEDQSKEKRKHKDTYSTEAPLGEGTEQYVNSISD
SENP8 block-1 = blocks human SENP8 cleavage of Nedd8 substrate. Q96LD8. recombinant SENP8, Nedd8 substrate fluorescence. inhibition, % at 20 µM. 0.64% of 360,000 active; in the data active means inhibition mostly above about 40%, no sharp cut-off; inactive means mostly below about 27%
Target sequence (Q96LD8 whole entry, looked up): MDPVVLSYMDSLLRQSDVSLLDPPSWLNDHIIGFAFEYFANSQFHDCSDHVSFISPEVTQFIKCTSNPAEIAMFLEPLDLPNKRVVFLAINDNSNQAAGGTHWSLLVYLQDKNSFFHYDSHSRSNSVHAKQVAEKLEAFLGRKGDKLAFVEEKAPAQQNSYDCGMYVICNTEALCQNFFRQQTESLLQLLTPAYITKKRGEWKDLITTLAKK
Apaf1 inhib = blocks human Apaf-1 apoptosome activity. O14727. reconstituted apoptosome caspase-3 activity, DEVD-Rh110 fluorescence. inhibition, % at 20 µM. 0.71% of 330,000 active. AID 489030; active means inhibition of at least 40% at 20 µM
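Material: reconstituted apoptosome with Apaf-1, cytochrome c, caspase-9, procaspase-3, dATP / Buffer or medium: pH 7.5 Hepes buffer with CHAPS, BSA, DTT / Also added: cytochrome c with DEVD-Rh110 / Schedule: compound with Apaf-1, dATP, procaspase-3 30 min, then 50 min reaction, room temperature / Technique: rhodamine 110 fluorescence at Ex 480/Em 540 nm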
SENP8 block-2 = SENP8 protease inhibition. inhibition, % at 10 µM. purified SENP8, Z-RLRGG-aminoluciferin cleavage, luminescence. Q96LD8. 1.2% of 330,000 active. AID 2540; in the data active means inhibition above about 50%
Apaf-1 inh conf = Apaf-1 inhibition, single-dose confirmed; shares compounds with Apaf1 inhib; reconstituted apoptosome, caspase-3 DEVD-Rh110 fluorescence; inhibition, % at 20 µM; 25% of 1,800 active; AID 504614;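 active means mean inhibition of at least 40% at 20 µM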
Rh110 interf inh = Rh110 signal interference in Apaf-1 inhibitor counter-screen; shares compounds with Apaf1 inhib; Rh110 fluorescence interference, quenched caspase reaction; activation (fluorescence interference), % at 20 µM; 1,800 tested, under 10 active; AID 504615;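 active means signal rise of 40% or more at 20 µM, treated as a fluorescence artifact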
Apaf1 inh interf = shows fluorescence interference in the Apaf-1 inhibitor assay format; shares compounds with Apaf1 inhib; fluorescence interference counterscreen, Apaf-1 assay format; IC50, µM; 460 tested, under 10 active; AID 588538; call rule not given here
A number is an active result. A selection: hits, their analogues and other compounds. The true share with any hit is near 3%.

What do the screens show for `CN1CCN(S(=O)(=O)c2ccc(SCCOc3ccc(Cl)cc3)nc2)CC1`?
UBC13 polyUb: inactive; SENP7 inh: inactive; SENP6 block: inactive; SENP8 block-1: inactive; Apaf1 inhib: 51; SENP8 block-2: inactive; Apaf-1 inh conf: inactive; Rh110 interf inh: inactive

What do the screens show for `Clc1ccc(N=c2ssnc2Cl)nc1`?
UBC13 polyUb: inactive; SENP7 inh: inactive; SENP6 block: inactive; SENP8 block-1: inactive; Apaf1 inhib: 55; SENP8 block-2: inactive; Apaf-1 inh conf: 67; Rh110 interf inh: inactive; Apaf1 inh interf: inactive

Results for O=C1C(Cl)=C(NCCN2CCOCC2)C(=O)c2ccccc21 ?
UBC13 polyUb: inactive; SENP7 inh: inactive; SENP6 block: inactive; SENP8 block-1: 59; Apaf1 inhib: 46; SENP8 block-2: inactive; Apaf-1 inh conf: 47; Rh110 interf inh: inactive; Apaf1 inh interf: inactive

Results for COc1cccc(C(c2c(C)[nH]n(-c3ccccc3)c2=O)c2c(C)[nH]n(-c3ccccc3)c2=O)c1OC ?
UBC13 polyUb: inactive; SENP7 inh: inactive; SENP6 block: inactive; SENP8 block-1: 73; Apaf1 inhib: 97; SENP8 block-2: inactive; Apaf-1 inh conf: inactive; Rh110 interf inh: inactive

What do the screens show for `CCN(CC)C(=O)[C@H]1C[C@H](CC(=O)NCc2cccc(C(F)(F)F)c2)C(=O)N2CCc3c([nH]c4ccc(Cl)cc34)[C@]12C`?
SENP7 inh: inactive; SENP8 block-1: inactive; Apaf1 inhib: 46; Apaf-1 inh conf: inactive; Rh110 interf inh: inactive

What do the screens show for `O=C(c1ccc(-c2cccc(C(F)(F)F)c2)o1)N1CCCC(C(F)(F)F)C1` (centres undefined)?
UBC13 polyUb: inactive; SENP7 inh: inactive; SENP6 block: inactive; SENP8 block-1: inactive; Apaf1 inhib: 43; SENP8 block-2: inactive; Apaf-1 inh conf: inactive; Rh110 interf inh: inactive

What do the screens show for `CCCC(=O)Nc1nc(-c2ccccc2)c(CC)s1`?
UBC13 polyUb: inactive; SENP7 inh: inactive; SENP6 block: inactive; SENP8 block-1: inactive; Apaf1 inhib: inactive; SENP8 block-2: inactive

How did CC(NC(C)c1ccccc1Cl)C(=O)Nc1cccc(S(=O)(=O)N2CCCCC2)c1 (centres undefined) do in these assays?
UBC13 polyUb: inactive; SENP7 inh: inactive; SENP6 block: inactive; SENP8 block-1: inactive; Apaf1 inhib: inactive; SENP8 block-2: inactive

Results for N/C(Cc1cccc2ccccc12)=N\OC(=O)c1cccs1 ?
UBC13 polyUb: inactive; SENP7 inh: inactive; SENP6 block: inactive; SENP8 block-1: inactive; Apaf1 inhib: inactive; SENP8 block-2: inactive

How did COc1ccc(C2C(C(=O)c3ccco3)=C(O)C(=O)N2CCCn2ccnc2)c(OC)c1 (centres undefined) do in these assays?
UBC13 polyUb: inactive; SENP7 inh: inactive; SENP6 block: inactive; SENP8 block-1: inactive; Apaf1 inhib: 57; SENP8 block-2: inactive; Apaf-1 inh conf: inactive; Rh110 interf inh: inactive

How did Clc1cccc(/C=N/Nc2ncnc3ccccc23)c1 do in these assays?
UBC13 polyUb: inactive; SENP7 inh: inactive; SENP6 block: inactive; SENP8 block-1: inactive; Apaf1 inhib: inactive; SENP8 block-2: inactive

What do the screens show for `COCCCOc1cc(NCc2ccccc2)c2ncn(C(C)C)c2c1`?
UBC13 polyUb: inactive; SENP7 inh: inactive; SENP6 block: inactive; SENP8 block-1: inactive; Apaf1 inhib: 41; SENP8 block-2: inactive; Apaf-1 inh conf: inactive; Rh110 interf inh: inactive

How did COc1ccc2occ(C(=O)c3ccccc3)c2c1 do in these assays?
UBC13 polyUb: inactive; SENP7 inh: inactive; SENP6 block: inactive; SENP8 block-1: inactive; Apaf1 inhib: inactive; SENP8 block-2: inactive

What do the screens show for `COc1cccc(/C=C/C(=O)Nc2cccc(C(C)=O)c2)c1OC`?
UBC13 polyUb: inactive; SENP7 inh: inactive; SENP6 block: inactive; SENP8 block-1: inactive; Apaf1 inhib: inactive; SENP8 block-2: inactive

What do the screens show for `O=C(OCc1ccc(Cl)cc1)c1cccnc1Cl`?
UBC13 polyUb: inactive; SENP7 inh: inactive; SENP6 block: inactive; SENP8 block-1: inactive; Apaf1 inhib: inactive; SENP8 block-2: inactive

How did C[n+]1c(/C=C/c2ccc(O)cc2)ccc2ccccc21 do in these assays?
UBC13 polyUb: inactive; SENP7 inh: inactive; SENP6 block: inactive; SENP8 block-1: inactive; Apaf1 inhib: inactive; SENP8 block-2: inactive

What do the screens show for `Cc1[nH]c2ccccc2c1/C=N/Nc1nc2ccccc2[nH]1`?
UBC13 polyUb: inactive; SENP7 inh: inactive; SENP6 block: inactive; SENP8 block-1: inactive; Apaf1 inhib: inactive; SENP8 block-2: inactive; Apaf-1 inh conf: inactive; Rh110 interf inh: inactive

How did Cc1ccc(S(=O)(=O)/N=C2/C=C(Sc3ncn[nH]3)C(=O)c3ccccc32)cc1 do in these assays?
SENP8 block-1: inactive

How did CCn1c(=S)[nH]c2cc(C(=O)O)ccc21 do in these assays?
UBC13 polyUb: inactive; SENP7 inh: inactive; SENP6 block: inactive; Apaf1 inhib: inactive; SENP8 block-2: inactive

Results for COC(=O)c1oc2ccccc2c1N ?
UBC13 polyUb: inactive; SENP7 inh: inactive; SENP6 block: inactive; SENP8 block-1: inactive; Apaf1 inhib: inactive; SENP8 block-2: inactive

What do the screens show for `COc1cccc(CN(C)C(=O)c2cc(S(=O)(=O)N3CCCCCC3)ccc2OC)c1`?
UBC13 polyUb: inactive; SENP7 inh: inactive; SENP6 block: inactive; SENP8 block-1: inactive; Apaf1 inhib: 51; SENP8 block-2: inactive; Apaf-1 inh conf: inactive; Rh110 interf inh: inactive

What do the screens show for `O=C(Nc1ccc(N2CCOCC2)cc1)c1ccc(Br)o1`?
UBC13 polyUb: inactive; SENP7 inh: inactive; SENP6 block: inactive; SENP8 block-1: inactive; Apaf1 inhib: inactive; SENP8 block-2: inactive

Results for Cc1[nH]c2ccccc2c1C(C#N)(C#N)C1C(=O)c2ccccc2C1=O ?
UBC13 polyUb: inactive; SENP7 inh: inactive; SENP6 block: inactive; SENP8 block-1: inactive; Apaf1 inhib: 73; SENP8 block-2: inactive; Apaf-1 inh conf: 45; Rh110 interf inh: inactive; Apaf1 inh interf: inactive

Results for CN(CC(=O)Nc1ccc(Cl)cc1)C(=O)c1sccc1-c1ccccc1 ?
UBC13 polyUb: inactive; SENP7 inh: inactive; SENP6 block: inactive; SENP8 block-1: inactive; Apaf1 inhib: 46; SENP8 block-2: inactive; Apaf-1 inh conf: inactive; Rh110 interf inh: inactive

How did CCOC(=O)C1CCN(C(=O)c2ccc3c(c2)NC(=O)/C(=C\c2cccc(C)c2)S3)CC1 do in these assays?
UBC13 polyUb: inactive; SENP7 inh: inactive; SENP6 block: inactive; SENP8 block-1: inactive; Apaf1 inhib: 40; SENP8 block-2: inactive; Apaf-1 inh conf: inactive; Rh110 interf inh: inactive

Screening results: PubChem, Sanford-Burnham Center for Chemical Genomics
